The species named for assay [1] is Rattus norvegicus. Briefly: Tested for […] anti-oxytocic effect in the absence of Mg2+ in rats. The following applies: for Kb: Rattus norvegicus, read-out: pA2 (converted). It counts as functional, organism-based. The method, boiled down: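 Isolated rat uterus in vitro in a medium without Mg2+. Antagonism is expressed as pA2 by the Schild method, computed per assay group, with mean ± SE and the number of assays.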

The test system of assay [2] is Rattus norvegicus. Briefly: Tested for intravenous antidiuretic activity in rats. It counts as functional, Urine. Also noted: unit: U/mg. The method, boiled down:
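Intravenous antidiuretic assay in rats under ethanol anesthesia. Agonistic activity is expressed in units per milligram.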

Assay [3] concerns Rattus norvegicus. Briefly: Tested for intravenous anti-vasopressor pA2 effect in rats; agonist at concentration of 4 units/mg. The following applies: filed as agonist.
The test system of assay [4] is Rattus norvegicus. Briefly: Tested for intravenous anti-oxytocic effect in in vivo in rats. The class given is functional, organism-based. Conditions: read-out: pA2 (converted). The method, boiled down: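 Rat uterus in situ; antagonism expressed as pA2 by the Schild method, calculated for each assay group and reported as mean ± SE, with the number of assays given.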

For assay [5], the system named is Rattus norvegicus. Briefly: Tested for intravenous anti-oxytocic effect in the presence of Mg2+ in rats. It counts as functional, organism-based. Conditions: read-out: pA2 (converted).
Assay [6] has as its system Rattus norvegicus. Briefly: Tested for intravenous anti-vasopressor pA2 effect in rats. The class given is functional, organism-based. Conditions: for Kb: Rattus norvegicus, read-out: pA2 (converted). In outline:
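Vasopressor assay in rats pretreated with phenoxybenzamine under urethane anesthesia, using intravenous injections. The pA2 is derived by the Schild method for each assay group and reported as mean ± SE, with the number of assays given.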

For assay [7], the system named is Rattus norvegicus. Briefly: Tested for intravenous anti-oxytocic effect in the absence of Mg2+ in rats; agonist at concentration of 8 units/kg. The class given is functional, organism-based. The following applies: filed as agonist.
The subject of assay [8] is Rattus norvegicus. Briefly: Tested for intravenous anti-oxytocic effect in the absence of Mg2+ in rats; agonist at concentration of 47 units/kg. The following applies: filed as agonist. The class given is functional, organism-based.
Assay [9] deals with Rattus norvegicus. Briefly: Tested for intravenous anti-vasopressor pA2 effect in rats; agonist at concentration of 346 units/kg. It counts as functional, organism-based. The following applies: filed as agonist, in the assay text read “346 units/mg” for “346 units/kg”. In outline:
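Vasopressor assay in rats anesthetized with urethane and pretreated with phenoxybenzamine, with intravenous injections. Antagonism is expressed as pA2, calculated by Schild's method for each assay group and reported as mean ± SE, with the number of assays given.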

Molecules are shown by their SMILES. Starred links: 1 amine or outer side, 2 acyl side, 3 side chain; linkers in the order of their positions; H or OH if unused. Positions of bridges follow the written chain, without caps; N, C: chain ends. Non-standard residues stand in square brackets, D forms with d. Residues, ends and D or L forms follow the SMILES beside them. X1 = O=C(CC1(S[*:2])CCCCC1)[*:1]; X2 = CC(C)(CC(=O)[*:1])S[*:2]; Mpa = O=C(O)CCS

`COc1ccc(C[C@@H]2NC(=O)CCSSC[C@@H](C(=O)N3CCC[C@H]3C(=O)N[C@@H](CCCN=C(N)N)C(=O)NCC(N)=O)NC(=O)[C@H](CC(N)=O)NC(=O)[C@H](CCC(N)=O)NC(=O)[C@H](Cc3ccccc3)NC2=O)cc1` [listing 1 of 2 here]: the Kb in assay [1] is 38.9 nM.
For `COc1ccc(C[C@@H]2NC(=O)CCSSC[C@@H](C(=O)N3CCC[C@H]3C(=O)N[C@@H](CCCN=C(N)N)C(=O)NCC(N)=O)NC(=O)[C@H](CC(N)=O)NC(=O)[C@H](CCC(N)=O)NC(=O)[C@H](Cc3ccccc3)NC2=O)cc1` [listing 2 of 2 here], the Antidiuretic activity in assay [2] was 830.
Regarding `COc1ccc(C[C@@H]2NC(=O)CCSSC[C@H](C(=O)N3CCC[C@H]3C(=O)N[C@@H](CCCN=C(N)N)C(=O)NCC(N)=O)NC(=O)[C@H](CC(N)=O)NC(=O)[C@H](CCC(N)=O)NC(=O)[C@H](Cc3ccccc3)NC2=O)cc1`, the pA2 (commonly a measure of antagonist potency on a negative log scale) in assay [3] is “agonist at concentration of 4 units/kg”.
Consider `COc1ccc(C[C@@H]2NC(=O)CC3(CCCCC3)SSC[C@@H](C(=O)N3CCC[C@H]3C(=O)N[C@@H](CCCN=C(N)N)C(=O)NCC(N)=O)NC(=O)[C@H](CC(N)=O)NC(=O)[C@H](CCC(N)=O)NC(=O)[C@H](Cc3ccccc3)NC2=O)cc1` (Y(Me)FQNCPRG-NH2; linker N-5 via X1), for which the Antidiuretic activity in assay [2] was 0.31. Besides, the Kb was 240 nM in [4], 7.41 nM in [1], 57.5 nM in [5] and 2.4 nM in assay [6]. Further, the pA2 is 8.13 in assay [1] and 8.67 in [6].
Consider `COc1ccc(C[C@@H]2NC(=O)CC(C)(C)SSC[C@@H](C(=O)N3CCC[C@H]3C(=O)N[C@@H](CCCN=C(N)N)C(=O)NCC(N)=O)NC(=O)[C@H](CC(N)=O)NC(=O)[C@H](CCC(N)=O)NC(=O)[C@H](Cc3ccccc3)NC2=O)cc1` (Y(Me)FQNCPRG-NH2; linker N-5 via X2) [listing 1 of 2 here], for which the Kb in assay [1] was 24.5 nM; in [6], 20.4 nM.
`COc1ccc(C[C@@H]2NC(=O)CC(C)(C)SSC[C@@H](C(=O)N3CCC[C@H]3C(=O)N[C@@H](CCCN=C(N)N)C(=O)NCC(N)=O)NC(=O)[C@H](CC(N)=O)NC(=O)[C@H](CCC(N)=O)NC(=O)[C@H](Cc3ccccc3)NC2=O)cc1` (Y(Me)FQNCPRG-NH2; linker N-5 via X2) [listing 2 of 2 here]: the Antidiuretic activity in assay [2] amounted to 3.5.
For `NC(=O)CC[C@@H]1NC(=O)[C@H](Cc2ccccc2)NC(=O)[C@H](Cc2ccc(O)cc2)NC(=O)CC2(CCCCC2)SSC[C@@H](C(=O)N2CCC[C@H]2C(=O)N[C@@H](CCCN=C(N)N)C(=O)NCC(N)=O)NC(=O)[C@H](CC(N)=O)NC1=O` (YFQNCPRG-NH2; linker N-5 via X1) [listing 1 of 2 here], the Kb in assay [4] is 162 nM; in [5], 64.6 nM; in [6], 4.47 nM.
The compound `NC(=O)CC[C@@H]1NC(=O)[C@H](Cc2ccccc2)NC(=O)[C@H](Cc2ccc(O)cc2)NC(=O)CC2(CCCCC2)SSC[C@@H](C(=O)N2CCC[C@H]2C(=O)N[C@@H](CCCN=C(N)N)C(=O)NCC(N)=O)NC(=O)[C@H](CC(N)=O)NC1=O` (YFQNCPRG-NH2; linker N-5 via X1) [listing 2 of 2 here] registered an Antidiuretic activity in [2] of 0.033.
For the compound `CC1(C)CC(=O)N[C@@H](Cc2ccc(O)cc2)C(=O)N[C@@H](Cc2ccccc2)C(=O)N[C@@H](CCC(N)=O)C(=O)N[C@@H](CC(N)=O)C(=O)N[C@H](C(=O)N2CCC[C@H]2C(=O)N[C@@H](CCCN=C(N)N)C(=O)NCC(N)=O)CSS1` (YFQNCPRG-NH2; linker N-5 via X2) [listing 1 of 2 here], the Kb in assay [1] is 117 nM; in assay [6], 35.5 nM.
`CC1(C)CC(=O)N[C@@H](Cc2ccc(O)cc2)C(=O)N[C@@H](Cc2ccccc2)C(=O)N[C@@H](CCC(N)=O)C(=O)N[C@@H](CC(N)=O)C(=O)N[C@H](C(=O)N2CCC[C@H]2C(=O)N[C@@H](CCCN=C(N)N)C(=O)NCC(N)=O)CSS1` (YFQNCPRG-NH2; linker N-5 via X2) [listing 2 of 2 here]: the Antidiuretic activity in assay [2] turned out to be 42.
With `CC(C)[C@@H]1NC(=O)[C@H](Cc2ccccc2)NC(=O)[C@H](Cc2ccc(O)cc2)NC(=O)CC2(CCCCC2)SSC[C@@H](C(=O)N2CCC[C@H]2C(=O)N[C@H](CCCN=C(N)N)C(=O)NCC(N)=O)NC(=O)[C@H](CC(N)=O)NC1=O` (YFVNCP[dR]G-NH2; linker N-5 via X1) [listing 1 of 2 here], the Kb in assay [1] is 240 nM; in [6] it was 20.9 nM.
With `CC(C)[C@@H]1NC(=O)[C@H](Cc2ccccc2)NC(=O)[C@H](Cc2ccc(O)cc2)NC(=O)CC2(CCCCC2)SSC[C@@H](C(=O)N2CCC[C@H]2C(=O)N[C@H](CCCN=C(N)N)C(=O)NCC(N)=O)NC(=O)[C@H](CC(N)=O)NC1=O` (YFVNCP[dR]G-NH2; linker N-5 via X1) [listing 2 of 2 here], in [2], the Antidiuretic activity is 0.1.
As to `CC(C)[C@@H]1NC(=O)[C@H](Cc2ccccc2)NC(=O)[C@H](Cc2ccc(O)cc2)NC(=O)CC(C)(C)SSC[C@@H](C(=O)N2CCC[C@H]2C(=O)N[C@H](CCCN=C(N)N)C(=O)NCC(N)=O)NC(=O)[C@H](CC(N)=O)NC1=O` (YFVNCP[dR]G-NH2; linker N-5 via X2) [listing 1 of 2 here], the Kb in assay [1] is 58.9 nM; in assay [6] it was 15.1 nM.
As for `CC(C)[C@@H]1NC(=O)[C@H](Cc2ccccc2)NC(=O)[C@H](Cc2ccc(O)cc2)NC(=O)CC(C)(C)SSC[C@@H](C(=O)N2CCC[C@H]2C(=O)N[C@H](CCCN=C(N)N)C(=O)NCC(N)=O)NC(=O)[C@H](CC(N)=O)NC1=O` (YFVNCP[dR]G-NH2; linker N-5 via X2) [listing 2 of 2 here], the Antidiuretic activity in assay [2] was 123.
The compound `CC(C)[C@@H]1NC(=O)[C@H](Cc2ccccc2)NC(=O)[C@H](Cc2ccc(O)cc2)NC(=O)CCSSC[C@@H](C(=O)N2CCC[C@H]2C(=O)N[C@H](CCCNC(=N)N)C(=O)NCC(N)=O)NC(=O)[C@H](CC(N)=O)NC1=O` ([Mpa]YFVNCP[dR]G-NH2; disulfide 1-6) returned an Antidiuretic activity in [2] of 1230. Besides, the pA2 result in assay [7] was “agonist at concentration of 8 units/kg”. In addition, the Kb in [6] was 93.3 nM.
As for `N=C(N)NCCC[C@@H](NC(=O)[C@@H]1CCCN1C(=O)[C@@H]1CSSCCC(=O)N[C@@H](Cc2ccc(O)cc2)C(=O)N[C@@H](Cc2ccccc2)C(=O)N[C@@H](CCC(N)=O)C(=O)N[C@@H](CC(N)=O)C(=O)N1)C(=O)NCC(N)=O` [DESMOPRESSIN], the Antidiuretic activity in assay [2] came out at 1745. Moreover, the pA2 result in assay [8] and in assay [9] was “Agonist” throughout.

For the origin of these results see ChEMBL document CHEMBL1121417, “[1-beta-Mercapto-beta,beta-cyclopentamethylenepropionic acid),2-(O-methyl)tyrosine ]argine-vasopressin and [1-beta-mercapto-beta,beta-cyclopentamethylenepropionic acid)]argine-vasopressine, two highly potent antagonists of the vasopressor response to arginine-vasopressin” (J Med Chem, 1980).
